Reference: ChEMBL document CHEMBL1949557, “Discovery of INCB3284, a Potent, Selective, and Orally Bioavailable hCCR2 Antagonist” (ACS Med Chem Lett, 2011)
pIC50: −log10 of the molar value. The source made the active and inactive calls. No cut-off for these calls is given here.

Columns and labels:
[1] = Half life in cynomolgus monkey at 30 mg/kg, po; type: ADME, organism-based, Macaca fascicularis; parameters: dose 30 mg/kg, route oral; details: in vivo
How it was run: (§1)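 Pharmacokinetics run in rats, dogs, cynomolgus monkeys and chimpanzees, with two animals per species for the iv arm and two per species for the oral arm. Parameters were derived per species and route: CL, Vss and T1/2 from iv dosing; Cmax, Tmax, AUC, T1/2 and F% from oral dosing. Values are reported as mean ± spread.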

[2] = target: T1, C-C chemokine receptor type 2 (Homo sapiens, UniProt P41597); assay: Displacement of [125I]MCP1 from CCR2 in human PBMC after 30 mins by gamma counter
T1 sequence (P41597 whole entry): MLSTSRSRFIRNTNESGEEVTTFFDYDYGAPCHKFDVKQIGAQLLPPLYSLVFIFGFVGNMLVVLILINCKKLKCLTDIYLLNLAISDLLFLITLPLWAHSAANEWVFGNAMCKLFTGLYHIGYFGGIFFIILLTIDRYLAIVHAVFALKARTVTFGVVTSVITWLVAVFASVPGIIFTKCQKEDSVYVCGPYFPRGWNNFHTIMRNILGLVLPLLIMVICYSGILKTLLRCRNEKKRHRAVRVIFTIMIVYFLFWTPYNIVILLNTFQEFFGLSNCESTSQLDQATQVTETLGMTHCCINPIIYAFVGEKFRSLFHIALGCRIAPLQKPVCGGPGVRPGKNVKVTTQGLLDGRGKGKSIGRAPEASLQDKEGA

[3] = Half life in rat at 10 mg/kg, po; type: ADME, organism-based; parameters: dose 10 mg/kg, route oral; details: in vivo; how it was run: as §1
[4] = Tmax in rat at 10 mg/kg, po; type: ADME, organism-based; parameters: dose 10 mg/kg, route oral; details: in vivo; how it was run: as §1
Cytochrome P450 2D6 = Cytochrome P450 2D6 (Homo sapiens, UniProt P10635); assay: Inhibition of CYP2D6; type: ADME
Cytochrome P450 2D6, sequence (P10635 whole entry): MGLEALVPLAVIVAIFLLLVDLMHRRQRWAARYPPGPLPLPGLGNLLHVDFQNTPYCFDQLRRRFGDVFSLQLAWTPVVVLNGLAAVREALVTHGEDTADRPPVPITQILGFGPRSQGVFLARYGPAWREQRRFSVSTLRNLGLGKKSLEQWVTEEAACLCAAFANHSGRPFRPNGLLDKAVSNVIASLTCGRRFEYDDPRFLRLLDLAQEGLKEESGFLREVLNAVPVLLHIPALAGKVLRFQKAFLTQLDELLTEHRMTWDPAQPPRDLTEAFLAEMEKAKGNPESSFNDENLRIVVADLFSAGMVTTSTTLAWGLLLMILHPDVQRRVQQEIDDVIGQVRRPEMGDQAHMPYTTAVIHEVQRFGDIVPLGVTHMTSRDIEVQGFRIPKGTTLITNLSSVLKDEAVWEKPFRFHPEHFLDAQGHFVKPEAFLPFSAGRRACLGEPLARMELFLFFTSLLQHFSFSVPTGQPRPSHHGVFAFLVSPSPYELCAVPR

[5] = Clearance in chimpanzee at 1 mg/kg, iv; type: ADME, organism-based, Pan troglodytes; parameters: dose 1 mg/kg, route intravenous; details: in vivo; how it was run: as §1
[6] = target: T2, C-X-C chemokine receptor type 3 (Homo sapiens) (UniProt P49682); assay: Inhibition of CXCR3 at 1 uM
T2 sequence (whole entry): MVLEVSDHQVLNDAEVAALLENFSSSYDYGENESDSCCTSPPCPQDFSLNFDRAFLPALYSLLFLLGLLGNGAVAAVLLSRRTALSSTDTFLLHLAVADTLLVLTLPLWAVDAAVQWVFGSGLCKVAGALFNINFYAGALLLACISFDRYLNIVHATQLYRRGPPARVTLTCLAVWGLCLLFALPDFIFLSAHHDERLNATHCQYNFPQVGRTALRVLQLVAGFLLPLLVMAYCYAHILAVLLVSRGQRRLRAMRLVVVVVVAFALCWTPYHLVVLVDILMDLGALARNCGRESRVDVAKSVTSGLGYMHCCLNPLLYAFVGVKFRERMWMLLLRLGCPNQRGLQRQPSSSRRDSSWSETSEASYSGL
How it was run: (§2)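 Cerep selectivity panel of over 50 ion channels, transporters, chemokine receptors and other GPCRs. Single test concentration of 1 μM, scored for significant inhibition.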

[7] = Tmax in cynomolgus monkey at 30 mg/kg, po; type: ADME, organism-based, Macaca fascicularis; parameters: dose 30 mg/kg, route oral; details: in vivo; how it was run: as §1
Cytochrome P450 2C19 = Cytochrome P450 2C19 (Homo sapiens, UniProt P33261); assay: Inhibition of CYP2C19; type: ADME
Cytochrome P450 2C19, sequence (P33261 whole entry): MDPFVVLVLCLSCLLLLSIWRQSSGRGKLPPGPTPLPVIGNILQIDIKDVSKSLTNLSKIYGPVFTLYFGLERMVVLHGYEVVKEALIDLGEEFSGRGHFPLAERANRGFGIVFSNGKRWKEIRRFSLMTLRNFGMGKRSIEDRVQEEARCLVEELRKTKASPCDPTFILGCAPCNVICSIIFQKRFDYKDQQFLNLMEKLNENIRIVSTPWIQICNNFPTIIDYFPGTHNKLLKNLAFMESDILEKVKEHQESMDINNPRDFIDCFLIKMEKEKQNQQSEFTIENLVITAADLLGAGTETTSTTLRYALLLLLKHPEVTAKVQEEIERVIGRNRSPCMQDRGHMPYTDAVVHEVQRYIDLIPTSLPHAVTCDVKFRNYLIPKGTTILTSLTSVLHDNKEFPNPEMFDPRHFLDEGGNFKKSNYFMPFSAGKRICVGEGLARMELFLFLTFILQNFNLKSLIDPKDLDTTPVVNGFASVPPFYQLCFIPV

Cytochrome P450 1A2 = target: T3, Cytochrome P450 1A2 (Homo sapiens, UniProt P05177); assay: Inhibition of CYP1A2; type: ADME
T3 sequence (P05177 whole entry): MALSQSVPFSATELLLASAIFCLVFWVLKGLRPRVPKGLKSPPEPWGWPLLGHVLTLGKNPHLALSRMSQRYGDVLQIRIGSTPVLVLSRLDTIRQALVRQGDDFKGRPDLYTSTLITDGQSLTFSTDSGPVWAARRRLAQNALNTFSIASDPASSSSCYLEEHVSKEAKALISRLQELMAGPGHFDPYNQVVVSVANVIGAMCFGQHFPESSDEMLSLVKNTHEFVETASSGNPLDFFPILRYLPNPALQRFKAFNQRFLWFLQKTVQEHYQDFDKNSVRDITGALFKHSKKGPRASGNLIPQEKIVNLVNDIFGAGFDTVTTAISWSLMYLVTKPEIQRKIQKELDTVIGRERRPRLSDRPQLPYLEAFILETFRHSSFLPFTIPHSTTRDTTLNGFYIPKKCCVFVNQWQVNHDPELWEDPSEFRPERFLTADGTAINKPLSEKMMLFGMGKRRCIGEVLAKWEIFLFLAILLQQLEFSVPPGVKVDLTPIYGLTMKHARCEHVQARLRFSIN

Rattus norvegicus [8] = assay: AUC in rat at 10 mg/kg, po; type: ADME, organism-based, Plasma; parameters: dose 10 mg/kg, route oral; details: in vivo; how it was run: as §1
[9] = Half life in chimpanzee at 4 mg/kg, po; type: ADME, organism-based, Pan troglodytes; parameters: dose 4 mg/kg, route oral; details: in vivo; how it was run: as §1
[10] = target: T1, C-C chemokine receptor type 2; assay: Inhibition of human CCR2-mediated Erk phosphorylation
[11] = Induction of cytochrome P450 up to 10 uM by luminometric luciferase assay; type: ADME
[12] = Clearance in cynomolgus monkey at 5 mg/kg, iv; type: ADME, organism-based, Macaca fascicularis; parameters: dose 5 mg/kg, route intravenous; details: in vivo; how it was run: as §1
Cytochrome P450 2C9 = Cytochrome P450 2C9 (Homo sapiens, UniProt P11712); assay: Inhibition of CYP2C9; type: ADME
Cytochrome P450 2C9, sequence (P11712 whole entry): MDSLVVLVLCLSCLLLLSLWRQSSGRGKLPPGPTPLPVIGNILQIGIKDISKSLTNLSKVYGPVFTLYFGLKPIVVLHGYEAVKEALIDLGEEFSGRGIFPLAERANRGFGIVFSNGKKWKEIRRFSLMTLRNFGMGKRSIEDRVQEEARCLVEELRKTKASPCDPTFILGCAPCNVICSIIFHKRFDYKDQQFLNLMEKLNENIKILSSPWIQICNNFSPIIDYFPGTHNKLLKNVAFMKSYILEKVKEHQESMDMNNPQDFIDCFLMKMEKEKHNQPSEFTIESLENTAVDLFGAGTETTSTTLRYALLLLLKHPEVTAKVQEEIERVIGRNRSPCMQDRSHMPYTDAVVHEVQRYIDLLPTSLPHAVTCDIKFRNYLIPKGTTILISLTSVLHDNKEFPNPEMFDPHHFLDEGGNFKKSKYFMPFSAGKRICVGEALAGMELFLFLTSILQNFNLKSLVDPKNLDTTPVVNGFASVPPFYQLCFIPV

[13] = AUC in chimpanzee at 4 mg/kg, po; type: ADME, organism-based, Pan troglodytes; parameters: dose 4 mg/kg, route oral; details: plasma; how it was run: as §1
[14] = Cmax in cynomolgus monkey at 30 mg/kg, po; type: ADME, organism-based, Macaca fascicularis; parameters: dose 30 mg/kg, route oral; details: in vivo; how it was run: as §1
[15] = target: T4, C-X-C chemokine receptor type 5 (Homo sapiens) (UniProt P32302); assay: Inhibition of CXCR5 at 1 uM; how it was run: as §2
T4 sequence (whole entry): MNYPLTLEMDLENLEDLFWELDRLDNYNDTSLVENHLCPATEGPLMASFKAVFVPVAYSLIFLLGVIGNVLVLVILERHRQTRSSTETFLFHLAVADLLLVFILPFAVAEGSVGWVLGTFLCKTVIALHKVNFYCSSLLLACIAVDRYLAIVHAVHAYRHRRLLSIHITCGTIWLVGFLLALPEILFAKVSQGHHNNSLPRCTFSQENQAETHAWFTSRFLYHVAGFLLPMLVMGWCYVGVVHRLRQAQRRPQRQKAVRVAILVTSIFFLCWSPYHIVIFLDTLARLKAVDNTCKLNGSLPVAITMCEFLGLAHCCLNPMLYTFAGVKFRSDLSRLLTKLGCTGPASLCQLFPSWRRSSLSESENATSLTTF

Rattus norvegicus [16] = assay: Clearance in rat at 5 mg/kg, iv; type: ADME, organism-based; parameters: dose 5 mg/kg, route intravenous; details: in vivo; how it was run: as §1
[17] = Half life in chimpanzee at 1 mg/kg, iv; type: ADME, organism-based, Pan troglodytes; parameters: dose 1 mg/kg, route intravenous; details: in vivo; how it was run: as §1
[18] = Oral bioavailability in dog at 30 mg/kg; type: ADME, organism-based, Canis lupus familiaris; details: in vivo; how it was run: as §1
[19] = AUC in cynomolgus monkey at 30 mg/kg, po; type: ADME, organism-based, Macaca fascicularis; parameters: dose 30 mg/kg, route oral; details: plasma; how it was run: as §1
Liver = assay: Metabolic stability in human liver S9 fraction assessed as glutathione adduct formation in presence of glutathione and NADPH; type: ADME, subcellular
[20] = Fraction unbound in human serum at 1 to 10 uM; type: ADME, cell-free
How it was run: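 Serum protein binding measured in human serum at 1 and 10 μM test concentrations. Read-out is the free (unbound) fraction.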

[21] = Cmax in rat at 10 mg/kg, po; type: ADME, organism-based; parameters: dose 10 mg/kg, route oral; details: in vivo; how it was run: as §1
[22] = Half life in dog at 30 mg/kg, po; type: ADME, organism-based, Canis lupus familiaris; parameters: dose 30 mg/kg, route oral; details: in vivo; how it was run: as §1
[23] = AUC in dog at 30 mg/kg, po; type: ADME, organism-based, Canis lupus familiaris; parameters: dose 30 mg/kg, route oral; details: plasma; how it was run: as §1
[24] = target: T5, C-C chemokine receptor type 1 (Homo sapiens) (UniProt P32246); assay: Inhibition of CCR1 at 1 uM; how it was run: as §2
T5 sequence (whole entry): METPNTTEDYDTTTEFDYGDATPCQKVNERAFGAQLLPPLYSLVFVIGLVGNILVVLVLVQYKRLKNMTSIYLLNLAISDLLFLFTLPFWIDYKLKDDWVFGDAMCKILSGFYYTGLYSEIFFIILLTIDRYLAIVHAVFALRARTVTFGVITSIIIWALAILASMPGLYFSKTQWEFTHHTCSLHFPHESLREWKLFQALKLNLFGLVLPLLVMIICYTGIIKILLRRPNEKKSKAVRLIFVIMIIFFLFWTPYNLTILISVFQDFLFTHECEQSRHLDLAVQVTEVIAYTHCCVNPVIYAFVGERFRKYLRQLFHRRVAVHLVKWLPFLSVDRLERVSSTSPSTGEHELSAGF

[25] = target: C-C chemokine receptor type 5 (Homo sapiens) (UniProt P51681); assay: Inhibition of CCR5 at 1 uM; how it was run: as §2
C-C chemokine receptor type 5 (Homo sapiens), sequence (P51681 whole entry, looked up): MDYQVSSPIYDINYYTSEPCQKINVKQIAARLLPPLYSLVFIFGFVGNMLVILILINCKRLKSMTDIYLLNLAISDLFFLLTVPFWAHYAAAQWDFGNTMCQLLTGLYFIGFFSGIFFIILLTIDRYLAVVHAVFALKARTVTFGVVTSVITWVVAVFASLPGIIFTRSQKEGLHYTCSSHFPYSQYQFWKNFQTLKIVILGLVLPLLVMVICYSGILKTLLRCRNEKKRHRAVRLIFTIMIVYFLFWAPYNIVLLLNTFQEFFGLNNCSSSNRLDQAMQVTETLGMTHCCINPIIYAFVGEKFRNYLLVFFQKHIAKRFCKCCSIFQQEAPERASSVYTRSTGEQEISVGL

## COc1ccc([C@]2(O)CC[C@H](N3CC[C@@H](NC(=O)CNC(=O)c4cccc(C(F)(F)F)c4)C3)CC2)cn1.CS(=O)(=O)O
[1]
  half-life: 5.1 h
[2]
  pIC50: 8.43
[3]
  half-life: 2.9 h
[4]
  Tmax: 4 h
Cytochrome P450 2D6
  pIC50: < 4.60
[5]
  clearance: 5.83 mL/min/kg
[6]
  inhibition: inactive
[7]
  Tmax: 1.5 h
Cytochrome P450 2C19
  pIC50: < 4.60
Cytochrome P450 1A2
  pIC50: < 4.60
Rattus norvegicus [8]
  AUC: 3.657 µM·h
[9]
  half-life: 5.3 h
[10]
  pIC50: 8.59
[11]
  Activity: Not Active
[12]
  clearance: 13.7 mL/min/kg
Cytochrome P450 2C9
  pIC50: < 4.60
[13]
  AUC: 4.94 µM·h
[14]
  Cmax: 2630 nM
[15]
  inhibition: inactive
Rattus norvegicus [16]
  CL: 56.7 mL/min/kg
[17]
  half-life: 3.8 h
[18]
  bioavailability: 31%
[19]
  AUC: 9.08 µM·h
Liver
  Stability: Stable
[20]
  fraction unbound at up to 10 µM: 0.58
[21]
  Cmax: 573 nM
[22]
  half-life: 3.3 h
[23]
  AUC: 33.3 µM·h
[24]
  inhibition: inactive
[25]
  inhibition: inactive
